Laboratory results: ChEMBL document CHEMBL5705901, “Exploiting selective BCL-2 family inhibitors to dissect cell survival dependencies and define improved strategies for cancer therapy” (Sci Transl Med, 2015)
Calls of active or inactive are those of the source. The rule behind the calls is not given here.

Key:
MDA-MB-231 [1] = assay: Synergistic antitumor activity against LC3 positive human MDA-MB-231 cells xenografted in SCID mouse assessed as tumor growth delay at 25 mg/kg, po coadministered with docetaxel once daily for 14 days relative to control; type: functional; conditions: time 14 day
Summary of the method: (§1)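 MDA-MB-231 LC3 metastatic breast cancer xenograft, 10 mice per group, with a vehicle control. Dosing: oral agent 25 mg/kg daily for 14 days; docetaxel 7.5 mg/kg iv once; combination gives both regimens. Mean tumor volumes tracked. TGImax = 100(1 − Tv/Cv) from mean treated vs control volumes. TGD = 100(T/C − 1) from median times to reach 1 cm3.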

MOLT-4 [2] = assay: Induction of apoptosis in human MOLT-4 cells assessed as increase in annexin V positive cells upto 500 nM incubated for 24 hrs by Annexin V staining based analysis; type: functional, cell-based
Summary of the method: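 Molt-4 cells were preincubated for 1 h with or without Z-VAD-fmk (75 μM), then treated for 24 h with increasing concentrations. Phosphatidylserine exposure was measured by annexin V staining. Values are the mean of triplicate experiments ± SD.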

MDA-MB-231 [3] = assay: Synergistic antitumor activity against LC3 positive human MDA-MB-231 cells xenografted in SCID mouse assessed as maximum tumor growth inhibition at 25 mg/kg, po coadministered with docetaxel once daily for 14 days relative to control; type: functional; conditions: MDA-MB-231, 336 h, time 14 day, read-out: TGI; summary of the method: as §1
EBC-1 = assay: Antitumor activity against human EBC-1 cells xenografted in po dosed SCID-bg mouse assessed as maximum tumor growth inhibition relative to control; type: functional
MOLT-4 [4] = assay: Induction of apoptosis in human MOLT-4 cells assessed as cytochrome C release from mitochondria upto 500 nM incubated for 4 hrs by immunoblot analysis; type: functional, cell-based
Summary of the method: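 Molt-4 cells were treated for 4 h with increasing concentrations. Cytochrome c in the mitochondrial and cytosolic fractions was determined by immunoblotting.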

NCI-H1650 = assay: Antitumor activity against human NCI-H1650 cells xenografted in SCID-bg mouse assessed as maximum tumor growth inhibition at 25 mg/kg, po administered daily for 14 days relative to control; type: functional; conditions: NCI-H1650, 336 h, time 14 day, read-out: TGI
Summary of the method: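 NCI-H1650 NSCLC xenografts, ten mice per group. Arms: vehicle; docetaxel iv once at 7.5 mg/kg; oral agent daily for 14 days at 25 mg/kg; and the two combined. TGImax = 100(1 − Tv/Cv) from mean volumes. TGD = 100(T/C − 1) from median times to reach 1 cm3.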

[5] = Toxicity in po dosed SCID-bg mouse assessed as body weight loss in presence of docetaxel relative to control; type: organism-based; conditions: in vivo
NCI-H747 [6] = assay: Antitumor activity against human NCI-H747 cells xenografted in po dosed SCID-bg mouse assessed as tumor growth delay relative to control; type: functional
Summary of the method: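 Tumor volume-based endpoints. TGD = 100(T/C − 1), where T and C are the median times for the treated and control groups to reach 1 cm3. Groups were five mice for NCI-H747 and OVCAR-5 and eight for NCI-H358. Docetaxel was given intravenously and the test agent orally.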

[7] = Toxicity in po dosed SCID mouse assessed as tolerance in presence of docetaxel; type: organism-based; conditions: in vivo
NCI-H747 [8] = assay: Antitumor activity against human NCI-H747 cells xenografted in po dosed SCID-bg mouse assessed as maximum tumor growth inhibition relative to control; type: functional
SK-OV-3 = assay: Synergistic antiproliferative activity against human SK-OV-3 cells assessed as reduction in cell viability by measuring bliss sum score incubated for 72 hrs in presence of docetaxel by CellTiter-Glo cell vaibility assay; type: functional
NCI-H1703 = assay: Synergistic antiproliferative activity against human NCI-H1703 cells assessed as reduction in cell viability by measuring bliss sum score incubated for 72 hrs in presence of docetaxel by CellTiter-Glo cell vaibility assay; type: functional
HCC1806 [9] = assay: Synergistic antiproliferative activity against human HCC1806 cells assessed as reduction in cell viability by measuring bliss sum score incubated for 72 hrs in presence of docetaxel by CellTiter-Glo cell vaibility assay; type: functional
[10] = Synergistic antiproliferative activity against human HCC1500 cells assessed as reduction in cell viability by measuring bliss sum score incubated for 72 hrs in presence of docetaxel by CellTiter-Glo cell vaibility assay; type: functional
HCC1937 [11] = assay: Synergistic antiproliferative activity against human HCC1937 cells assessed as reduction in cell viability by measuring bliss sum score incubated for 72 hrs in presence of docetaxel by CellTiter-Glo cell vaibility assay; type: functional
LXFL 529 = assay: Synergistic antiproliferative activity against human LXFL 529 cells assessed as reduction in cell viability by measuring bliss sum score incubated for 72 hrs in presence of docetaxel by CellTiter-Glo cell vaibility assay; type: functional
MDA-MB-231 [12] = assay: Synergistic antiproliferative activity against LC3 positive human MDA-MB-231 cells assessed as reduction in cell viability by measuring bliss sum score incubated for 72 hrs in presence of docetaxel by CellTiter-Glo cell vaibility assay; type: functional
SK-BR-3 = assay: Synergistic antiproliferative activity against human SK-BR-3 cells assessed as reduction in cell viability by measuring bliss sum score incubated for 72 hrs in presence of docetaxel by CellTiter-Glo cell vaibility assay; type: functional
NCI-H23 = assay: Synergistic antiproliferative activity against human NCI-H23 cells assessed as reduction in cell viability by measuring bliss sum score incubated for 72 hrs in presence of docetaxel by CellTiter-Glo cell vaibility assay; type: functional
NCI-H838 = assay: Synergistic antiproliferative activity against human NCI-H838 cells assessed as reduction in cell viability by measuring bliss sum score incubated for 72 hrs in presence of docetaxel by CellTiter-Glo cell vaibility assay; type: functional
MDA-MB-468 = assay: Induction of apoptosis in human MDA-MB-468 cells assessed as increase in caspase cleavage incubated for 48 hrs in presence of docetaxel by immunoblot analysis; type: functional, cell-based
HCC1428 = assay: Induction of apoptosis in human HCC1428 cells assessed as accumulation of cells with sub-G0-G1 DNA content at 1 uM incubated for 48 hrs in presence of docetaxel by flow cytometric analysis; type: functional, cell-based
MDA-MB-175-VII = assay: Induction of apoptosis in human MDA-MB-175-VII cells assessed as accumulation of cells with sub-G0-G1 DNA content at 1 uM incubated for 48 hrs in presence of docetaxel by flow cytometric analysis; type: functional, cell-based
HCC1806 [13] = assay: Induction of apoptosis in human HCC1806 cells assessed as accumulation of cells with sub-G0-G1 DNA content at 1 uM incubated for 48 hrs in presence of docetaxel by flow cytometric analysis; type: functional, cell-based
HCC1937 [14] = assay: Induction of apoptosis in human HCC1937 cells assessed as accumulation of cells with sub-G0-G1 DNA content at 1 uM incubated for 48 hrs in presence of docetaxel by flow cytometric analysis; type: functional, cell-based
ZR-75-1 = assay: Induction of apoptosis in human ZR-75-1 cells assessed as poly(ADP-ribose) polymerase cleavage incubated for 48 hrs in presence of docetaxel by immunoblot analysis; type: functional, cell-based
MX1 = assay: Induction of apoptosis in human MX1 cells assessed as accumulation of cells with sub-G0-G1 DNA content at 1 uM incubated for 48 hrs in presence of docetaxel by flow cytometric analysis; type: functional, cell-based

Question: With `Cc1c(-c2ccc(N3CCc4cccc(C(=O)Nc5nc6ccccc6s5)c4C3)nc2C(=O)O)cnn1CC12CC3CC(CC(C3)C1)C2` as the compound, how does the Activity (MDA-MB-231 [1]) read?
Answer: 141%

Question: And the Activity (MOLT-4 [2])?
Answer: Active

Question: What about the inhibition in vivo at 25 mg/kg (MDA-MB-231 [3]) of the same compound?
Answer: 93%

Question: And the TGI (EBC-1)?
Answer: 52%

Question: And the Activity (MOLT-4 [4])?
Answer: Active

Question: And the inhibition in vivo at 25 mg/kg (NCI-H1650)?
Answer: 48%

Question: And the Activity [5]?
Answer: < 9%

Question: What about the Activity (NCI-H747 [6]) of the same compound?
Answer: 33%

Question: What about the Activity [7] of the same compound?
Answer: Non-Toxic

Question: And the TGI (NCI-H747 [8])?
Answer: 50%

Question: Which results are given for `CN(C)CC#Cc1ccc(OCCCc2sc(N3CCc4cccc(C(=O)Nc5nc6ccccc6s5)c4C3)nc2C(=O)O)c(F)c1` [A-1155463]?
Answer: Activity_index (SK-OV-3): 747; Activity_index (NCI-H1703): 29; Activity_index (HCC1806 [9]): 224; Activity_index [10]: 146; Activity_index (HCC1937 [11]): 332; Activity_index (LXFL 529): 734; Activity_index (MDA-MB-231 [12]): 305; Activity_index (SK-BR-3): 101; Activity_index (NCI-H23): 97; Activity_index (NCI-H838): 128

Question: Which results are given for `CC1(C)CCC(c2ccc(Cl)cc2)=C(CN2CCN(c3ccc(C(=O)NS(=O)(=O)c4ccc(N[C@H](CCN5CCOCC5)CSc5ccccc5)c(S(=O)(=O)C(F)(F)F)c4)cc3)CC2)C1` [NAVITOCLAX]?
Answer: Activity (MDA-MB-468): Active; Activity (HCC1428): Active; Activity (MDA-MB-175-VII): Active; Activity (HCC1806 [13]): Active; Activity (HCC1937 [14]): Active; Activity (ZR-75-1): Active; Activity (MX1): Active
